In the array DNA melting data of Ke et al. (doi:10.1101/2024.01.08.574731) one finds folding enthalpy and Tm data, which are given here for 37 sequences.

Data set [1] is described as follows: folding enthalpy; higher = less favourable; fluorescence melt of hairpins on a sequencing array, two-state fit. Particulars: sodium 0.088 M. A digest of the protocol: (§1)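 On a sequenced MiSeq flow cell, library hairpins with annealed Cy3 and quencher oligos were imaged for Cy3 fluorescence in 2.5 °C steps up to 60 °C, in 50 mM Na-HEPES pH 8.0, 25 mM NaCl. Normalisation used pre-quench Cy3 and control constructs. Bootstrapped two-state fits gave melting temperature and folding enthalpy, combined by inverse variance across four replicates and with fitted temperatures raised by 9.35 °C to match UV melts.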

The nature of data set [2]: melting temperature; fluorescence melt of hairpins on a sequencing array, two-state fit, raised by 9.35 °C to match UV melts. To be noted: sodium 0.088 M. In short, it runs like this:
as §1

For GCTTAACGAAAGTTGAGC (((.(((....))).))), the folding enthalpy in data set [1] was -38.9 kcal/mol. The Tm in data set [2] came to 52.4 °C.
In the case of GCTTAACGAAAGTTTAGC (((.(((....))).))), the folding enthalpy in data set [1] is -30.5 kcal/mol. In addition, the Tm in data set [2] was determined as 46.4 °C.
With GCTTAAGGAAACTTGAGC (((.(((....))).))), the folding enthalpy in data set [1] was -31.5 kcal/mol. In addition, the Tm in data set [2] worked out at 38.9 °C.
As to GCTTACCGAAAGGTCAGC (((.(((....))).))), the folding enthalpy in data set [1] was -27.8 kcal/mol. The Tm in data set [2] is 50.3 °C.
As for GCTTACCGAAAGGTGAGC (((.(((....))).))), in data set [1], the folding enthalpy was -40.5 kcal/mol. Besides, the Tm in data set [2] was found to be 58.6 °C.
As for GCTTACGAAAGTACCAGC ((((((....)))..))), the folding enthalpy in data set [1] was -13.2 kcal/mol. Moreover, the Tm in data set [2] worked out at 27.9 °C.
Take GCTTACGAAAGTATAGC ((((((....))).))): the folding enthalpy in data set [1] was -23.4 kcal/mol. Also, the Tm in data set [2] amounted to 44.6 °C.
Regarding GCTTACGAAAGTATGAGC ((((((....)))..))), the folding enthalpy in data set [1] is -20.5 kcal/mol. The Tm in data set [2] amounted to 34.7 °C.
With GCTTACGGAAACGCAAGC ((((.((....)).)))), the folding enthalpy in data set [1] is -44.1 kcal/mol. In addition, in data set [2], the Tm turned out to be 46 °C.
Taken in the same sequence, the figures for GCTTAGCGAAAGCAACGC ((.(.((....)).).)) were -7.36 kcal/mol and 30.5 °C.
GCTTAGCGAAAGCCACGC ((.(.((....)).).)): the folding enthalpy in data set [1] is -8.56 kcal/mol. Also, the Tm in data set [2] was 22.5 °C.
For GCTTAGCGAAAGCCATGC ((.(.((....)).).)), in data set [1], the folding enthalpy was -11.2 kcal/mol. The Tm in data set [2] was found to be 29.6 °C.
As to GCTTAGCGAAAGCCTAGC (((..((....))..))), the folding enthalpy in data set [1] was -15.6 kcal/mol. Besides, the Tm in data set [2] is 37.8 °C.
In the same order, the values of GCTTAGCGAAAGCGACGC ((.(.((....)).).)) are -18.2 kcal/mol and 53.2 °C.
Regarding GCTTAGCGAAAGCTCGGC ((..(((....)))..)), in data set [1], the folding enthalpy was -17.7 kcal/mol. Also, the Tm in data set [2] amounted to 36.7 °C.
Regarding GCTTAGGGAAACCTAGGC ((.((((....)))).)), the folding enthalpy in data set [1] is -34.1 kcal/mol. Also, the Tm in data set [2] turned out to be 44.4 °C.
GCTTAGGGAAACTTAAGC (((((.(....).))))): the folding enthalpy in data set [1] was -30 kcal/mol. Further, the Tm in data set [2] came to 37.9 °C.
Turning to GCTTATGCGAAAGCAAGC (((..(((....)))))), the folding enthalpy in data set [1] is -16.6 kcal/mol. In addition, the Tm in data set [2] was 42.4 °C.
Taken in the same sequence, the figures for GCTTCAACGAAAGTTAGC (((..(((....)))))) were -18.7 kcal/mol and 30.9 °C.
On to GCTTCACGAAAGTGGAGC (((.(((....))).))), for which the folding enthalpy in data set [1] is -43.7 kcal/mol. Besides, the Tm in data set [2] was determined as 58.3 °C.
With GCTTCAGGAAACTGAGGC ((.((((....)))).)), the folding enthalpy in data set [1] was -37.3 kcal/mol. Also, in data set [2], the Tm was 47.7 °C.
In the same order, the values of GCTTCAGGAAACTGGAGC (((.(((....))).))) are -38.5 kcal/mol and 49.9 °C.
Taken in the same sequence, the figures for GCTTCCGAAAGGAGCAGC ((((((....)))..))) were -15.2 kcal/mol and 41.7 °C.
Taken in the same sequence, the figures for GCTTCCGCGAAAGCGAGC (((..(((....)))))) were -11 kcal/mol and 35.5 °C.
Turning to GCTTCCGGAAACGGGAGC (((.(((....))).))), the folding enthalpy in data set [1] was -40.1 kcal/mol. Also, in data set [2], the Tm came out at 59.5 °C.
Consider GCTTCGAAAGAAGC (((((....))))), for which the folding enthalpy in data set [1] was -26.6 kcal/mol. For the same sequence, the Tm in data set [2] is 66.8 °C.
Turning to GCTTCGCGAAAGCAACGC ((.(.((....)).).)), in data set [1], the folding enthalpy was -10 kcal/mol. Moreover, in data set [2], the Tm was found to be 29.2 °C.
For the sequence GCTTCGCGAAAGCGCCGC ((..(((....)))..)), the folding enthalpy in data set [1] is -12.2 kcal/mol. The Tm in data set [2] was found to be 44.7 °C.
As for GCTTCGCGAAAGCGCGGC ((..(((....)))..)), the folding enthalpy in data set [1] is -18.8 kcal/mol. The Tm in data set [2] was 39.6 °C.
For the sequence GCTTCGCGAAAGCGGCGC ((..(((....)))..)), the folding enthalpy in data set [1] was -15.6 kcal/mol. Besides, in data set [2], the Tm amounted to 51.9 °C.
For GCTTCGCGAAAGCTCAGC (((..((....))..))), the folding enthalpy in data set [1] is -13.4 kcal/mol. For the same sequence, in data set [2], the Tm was found to be 44.5 °C.
On to GCTTCGGAAACGAAGC ((((((....)))))), for which the folding enthalpy in data set [1] was -36.3 kcal/mol. Further, the Tm in data set [2] was determined as 67.8 °C.
In the same order, the values of GCTTCGGGAAACTGAGGC ((.((.(....).)).)) are -28.8 kcal/mol and 36.5 °C.
Take GCTTCTACGAAAGTAAGC (((..(((....)))))): the folding enthalpy in data set [1] was -14 kcal/mol. Also, the Tm in data set [2] came out at 33.1 °C.
For the sequence GCTTCTCGAAAGAGAGC (((.(((....)))))), the folding enthalpy in data set [1] was -22 kcal/mol. For the same sequence, in data set [2], the Tm amounted to 49.4 °C.
For the sequence GCTTCTGGAAACAGGAGC (((.(((....))).))), the folding enthalpy in data set [1] was -37.5 kcal/mol. Moreover, the Tm in data set [2] stood at 50.5 °C.
In the case of GCTTGACCGAAAGGTAGC (((..(((....)))))), the folding enthalpy in data set [1] is -21.4 kcal/mol. In addition, in data set [2], the Tm amounted to 38.7 °C.
